From ChEMBL document CHEMBL1125330, “N-substituted pyrazino[2,3-c][1,2,6]thiadiazine 2,2-dioxides. A new class of diuretics” (J Med Chem, 1992)

Tests used:
Rattus norvegicus [1] = assay: Mean sodium excretion in rats when compound administered at 20 mg/kg po and vehicle dosed at 78.97 umol/kg; type: ADME, organism-based; parameters: dose 20 mg/kg, route oral; conditions: in vivo
How it was run: (§1)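 Male Sprague-Dawley rats (HC/CFY, 175-200 g) fasted and water-deprived 18 h before and during the test. Dosed by gavage at 2.5-160 mg/kg in 1% carboxymethyl cellulose/0.1% Tween 80, 0.5 mL/100 g bw. Immediately hydrated with water (2.5 mL/100 g bw, po). Urine collected 6 h in metabolic cages; Na+ and K+ by flame photometry; mean mequiv/6 h/kg bw; nonpaired Student t-test.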

Rattus norvegicus [2] = assay: Volume of urine 1 hr after the compound was administered 125 mg/kg po in rat; type: ADME, organism-based; parameters: dose 125 mg/kg, route oral; conditions: in vivo
How it was run: (§2)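 Onset/duration protocol: male Sprague-Dawley rats (HC/CFY, 175-200 g), food and water withdrawn for 18 h before and during the test. Single gavage dose in 1% carboxymethyl cellulose/0.1% Tween 80 (0.5 mL/100 g bw), then distilled water load (2.5 mL/100 g bw po). Two rats per metabolic cage, six pairs per group. Urine collected at 0-1, 1-2, 2-3, 3-4 and 4-6 h; Na+ by flame photometry. Vehicle controls; nonpaired Student t-test.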

Rattus norvegicus [3] = assay: Mean Chlorine excretion in rats when compound administered at 80 mg/kg po and vehicle dosed at 315.88 umol/kg; type: ADME, organism-based; parameters: dose 80 mg/kg, route oral; conditions: in vivo
How it was run: (§3)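 Male Sprague-Dawley rats (HC/CFY, 175-200 g), no food or water for 18 h before and during the test. Single gavage dose (2.5-160 mg/kg; vehicle 1% carboxymethyl cellulose/0.1% Tween 80, 0.5 mL/100 g bw), then distilled water 2.5 mL/100 g bw po. Individual metabolic cages, 6 h urine. K+ by flame photometry, Cl- colorimetric, as mequiv/6 h/kg bw; unpaired Student t-test vs control.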

Rattus norvegicus [4] = assay: Mean potassium excretion in rats when compound administered at 20 mg/kg po and vehicle dosed at 78.97 umol/kg; type: ADME, organism-based; parameters: dose 20 mg/kg, route oral; conditions: in vivo; how it was run: as §3
Rattus norvegicus [5] = assay: Dose required to produce an excretion of 2 mequiv of Na+/kg bw/6h vs control groups; type: functional
How it was run: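 Male Sprague-Dawley rats (HC/CFY, 175-200 g), fasted and water-deprived 18 h before and during the test. Compound dosed by gavage in 1% carboxymethyl cellulose/0.1% Tween 80, then water load 2.5 mL/100 g bw po. Urine collected 6 h in metabolic cages; Na+ by flame photometry. Effective doses vs vehicle controls derived by linear regression of dose-response data.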

Rattus norvegicus [6] = assay: Volume of urine 6 hr after the compound was administered 125 mg/kg po in rat; type: ADME, organism-based; parameters: dose 125 mg/kg, route oral; conditions: in vivo; how it was run: as §2
Rattus norvegicus [7] = assay: Mean urinary output in rats when compound administered at 40 mg/kg po and vehicle dosed at 157.94 umol/kg; type: ADME, organism-based, Urine; parameters: dose 40 mg/kg, route oral; conditions: in vivo
How it was run: (§4)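 Water-loaded male Sprague-Dawley rats (HC/CFY, 175-200 g) fasted and without water for 18 h. Oral gavage of 2.5-160 mg/kg in 1% CMC with 0.1% Tween 80, then distilled water 2.5 mL/100 g po. Urine collected 6 h in metabolic cages, mean output in mL/6 h/kg bw. Unpaired Student t-test against vehicle; dose-response by linear regression.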

Rattus norvegicus [8] = assay: Mean urinary output in rats when compound administered at 160 mg/kg po and vehicle dosed at 631.76 umol/kg; type: ADME, organism-based, Urine; parameters: dose 160 mg/kg, route oral; conditions: in vivo; how it was run: as §4
Rattus norvegicus [9] = assay: Volume of urine 3h after the compound was administered 125 mg/kg po in rat; type: ADME, organism-based; parameters: dose 125 mg/kg, route oral; conditions: in vivo; how it was run: as §2
Rattus norvegicus [10] = assay: Mean Chlorine excretion in rats when compound administered at 5 mg/kg po and vehicle dosed at 19.74 umol/kg; type: ADME, organism-based; parameters: dose 5 mg/kg, route oral; conditions: in vivo; how it was run: as §3
Rattus norvegicus [11] = assay: Mean potassium excretion in rats when compound administered at 5 mg/kg po and vehicle dosed at 19.74 umol/kg; type: ADME, organism-based; parameters: dose 5 mg/kg, route oral; conditions: in vivo; how it was run: as §1
Rattus norvegicus [12] = assay: Mean sodium excretion in rats when compound administered at 40 mg/kg po and vehicle dosed at 157.94 umol/kg; type: ADME, organism-based; parameters: dose 40 mg/kg, route oral; conditions: in vivo; how it was run: as §1
Rattus norvegicus [13] = assay: Volume of urine 4 hr after the compound was administered 125 mg/kg po in rat; type: ADME, organism-based; parameters: dose 125 mg/kg, route oral; conditions: in vivo; how it was run: as §2
Rattus norvegicus [14] = assay: Mean sodium excretion in rats when compound administered at 2.5 mg/kg po and vehicle dosed at 9.87 umol/kg; type: ADME, organism-based; parameters: dose 2.5 mg/kg, route oral; conditions: in vivo; how it was run: as §1
Rattus norvegicus [15] = assay: Urinary sodium 1 hr after the compound was administered 125 mg/kg po in rat; type: ADME, organism-based, Urine; parameters: dose 125 mg/kg, route oral; conditions: in vivo
How it was run: (§5)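 Onset and duration study in fasted, water-loaded male Sprague-Dawley rats housed two per metabolic cage, six pairs per group. Single oral dose given, then water 2.5 mL/100 g po. Urine volume and sodium (flame photometry) measured over 0-1, 1-2, 2-3, 3-4 and 4-6 h intervals. Mean values compared with vehicle by Student t-test.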

Rattus norvegicus [16] = assay: Mean Chlorine excretion in rats when compound administered at 160 mg/kg po and vehicle dosed at 631.76 umol/kg; type: ADME, organism-based; parameters: dose 160 mg/kg, route oral; conditions: in vivo; how it was run: as §3
Rattus norvegicus [17] = assay: Urinary sodium 3h after the compound was administered 125 mg/kg po in rat; type: ADME, organism-based, Urine; parameters: dose 125 mg/kg, route oral; conditions: in vivo; how it was run: as §5
[18] = Acute toxicity in mice when given po; type: organism-based; conditions: mouse, in vivo, read-out: DL50 (the source's name)
How it was run: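 Male Swiss mice (SPF, HC/CFLP strain, 20–25 g), oral dosing; mortality followed over 15 days; LD50 derived by the Litchfield and Wilcoxon method.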

Rattus norvegicus [19] = assay: Mean urinary output in rats when compound administered at 80 mg/kg po and vehicle dosed at 315.88 umol/kg; type: ADME, organism-based, Urine; parameters: dose 80 mg/kg, route oral; conditions: in vivo; how it was run: as §4
Rattus norvegicus [20] = assay: Urinary sodium 4 hr after the compound was administered 125 mg/kg po in rat; type: ADME, organism-based, Urine; parameters: dose 125 mg/kg, route oral; conditions: in vivo; how it was run: as §5
Rattus norvegicus [21] = assay: Mean urinary output in rats when compound administered at 0 mg/kg po and vehicle dosed at 0 umol/kg; type: ADME, organism-based, Urine; parameters: dose 0 mg/kg, route oral; conditions: in vivo; how it was run: as §4
Rattus norvegicus [22] = assay: Mean Chlorine excretion in rats when compound administered at 10 mg/kg po and vehicle dosed at 39.48 umol/kg; type: ADME, organism-based; parameters: dose 10 mg/kg, route oral; conditions: in vivo; how it was run: as §3
Rattus norvegicus [23] = assay: Mean Chlorine excretion in rats when compound administered at 40 mg/kg po and vehicle dosed at 157.94 umol/kg; type: ADME, organism-based; parameters: dose 40 mg/kg, route oral; conditions: in vivo; how it was run: as §3

Nc1nc(N)c2nc(-c3ccccc3)c(N)nc2n1
Na (Rattus norvegicus [1]): 2.42 m equiv 6hr-1 kg-1 (body weight)-1
Urine volume (Rattus norvegicus [2]): 0.48 mL
Cl- (Rattus norvegicus [3]): 2.8 m equiv 6hr-1 kg-1 (body weight)-1
K (Rattus norvegicus [4]): 0.16 m equiv 6hr-1 kg-1 (body weight)-1
ED2 (Rattus norvegicus [5]): 3.8 mg/kg
Urine volume (Rattus norvegicus [6]): 4.36 mL
V (Rattus norvegicus [7]): 38.1 ml 6hr-1 (kg of body weight)-1
V (Rattus norvegicus [8]): 52 ml 6hr-1 (kg of body weight)-1
Urine volume (Rattus norvegicus [9]): 2.73 mL
Cl- (Rattus norvegicus [10]): 1.55 m equiv 6hr-1 kg-1 (body weight)-1
K (Rattus norvegicus [11]): 0.19 m equiv 6hr-1 kg-1 (body weight)-1
Na (Rattus norvegicus [12]): 2.88 m equiv 6hr-1 kg-1 (body weight)-1
Urine volume (Rattus norvegicus [13]): 1.78 mL
Na (Rattus norvegicus [14]): 1.69 m equiv 6hr-1 kg-1 (body weight)-1
Urinary Na+ (Rattus norvegicus [15]): 0.04 m equiv
Cl- (Rattus norvegicus [16]): 3.05 m equiv 6hr-1 kg-1 (body weight)-1
Urinary Na+ (Rattus norvegicus [17]): 0.19 m equiv
LD50 [18]: 344 mg/kg
V (Rattus norvegicus [19]): 44.92 ml 6hr-1 (kg of body weight)-1
Urinary Na+ (Rattus norvegicus [20]): 0.15 m equiv
V (Rattus norvegicus [21]): 24.94 ml 6hr-1 (kg of body weight)-1
Cl- (Rattus norvegicus [22]): 1.89 m equiv 6hr-1 kg-1 (body weight)-1
Cl- (Rattus norvegicus [23]): 2.83 m equiv 6hr-1 kg-1 (body weight)-1
